Compounds with a hit are over-represented: about 1.3% of the library has one in this group of screens.
procasp7 counter – counter-screen: procaspase-7 (human) activation; actives 0.093% (n = 330,000); AID 463210; recombinant procaspase-7, Ac-DEVD-pNA absorbance 405 nm; D23A/D198A/D206A triple mutant, cannot self-cleave; scale: DMSO 0, 5 µM enzyme 100; activation, % at 8.5 µM; P55210;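 active means percent activation above the screen-wide mean plus 3 SD, cut at about 25% in these data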
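buffer or medium = Zinc-free HEPES/NaCl buffer, pH 7.4 | material = Procaspase-7 triple mutant (PC-7 D3A) | input = 2 µM procaspase-7 mutant as dispensed | signal = Epi-absorbance of released pNA at 405 nm, two timepoints | timing = 1 h preincubation, 2 h reaction | replicates = singlicate compound testing | evaluation = % activation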
procasp3 activ – activates human procaspase-3 | P42574 | recombinant procaspase-3 D3A, Ac-DEVD-pNA absorbance 405 nm | activation, % at 8.5 µM | actives 0.11% (n = 330,000);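 active means activation above the mean of all tested compounds plus 3 SD, cut at about 21% in these data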;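 further: 0% = DMSO alone and 100% = DMSO wells spiked with extra 5 µM PC-3 D3A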
Target sequence (P42574 whole entry D9A/D28A/D175A): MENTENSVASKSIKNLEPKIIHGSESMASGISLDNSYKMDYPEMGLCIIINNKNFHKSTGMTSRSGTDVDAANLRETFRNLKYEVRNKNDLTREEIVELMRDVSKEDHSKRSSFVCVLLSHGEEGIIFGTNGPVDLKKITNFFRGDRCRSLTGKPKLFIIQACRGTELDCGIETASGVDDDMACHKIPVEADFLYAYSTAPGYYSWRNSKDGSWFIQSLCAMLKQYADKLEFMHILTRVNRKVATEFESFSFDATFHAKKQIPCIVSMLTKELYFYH
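Evaluation: percent activation relative to control range; Material: Procaspase-3 D3A mutant, all three cleavage aspartates alanine; Compound: single dose, 8.5 µM nominal compound, 0.8% DMSO; Replication: one well per compound; Signal: absorbance at 405 nm, 0 and 120 min; Schedule: 1 h preincubation plus 2 h reaction at 25 °C.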
CHT inh – inhibitors of human choline transporter CHT; CHT-expressing cells, membrane potential dye, choline response; hits give low values; B-score at 10 µM; actives 0.86% (n = 310,000);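 active means B-score over 3 SD under the library average, and starting fluorescence ratio not unusually high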;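 further: choline stimulus applied at its EC90 after an EC20 pre-addition; B-score computed on integrated fluorescence ratio after choline addition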
CHT allo act – allosteric activators of human choline transporter CHT | CHT-expressing cells, membrane potential dye, choline EC20; hits give high values; LV-AA mutant CHT in HEK293 cells | B-score at 10 µM | actives 0.49% (n = 310,000) | AID 488977 | Q9GZV3;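 active means initial fluorescence not abnormally high and integrated response B-score, plate-corrected, over 3 SD above library mean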
CHT block conf – human CHT inhibition, confirmatory screen; AID 493221; CHT-expressing cells, choline membrane potential dye; LV-to-AA substituted CHT, HEK293 cells; actives 70% (n = 2,400); CHT activity remaining % of control (hits give low values), % at 10 µM; shares compounds with CHT inh;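 active means choline transporter activity left, mean of duplicates at 10 µM, below buffer-only control mean minus 3 SD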;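 further: depolarization triggered by choline at its EC90 following an EC20 pre-addition; 0% = hemicholinium-3 full block and 100% = buffer-only control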
HEK293 MPD ctr – counter-screen for CHT inhibitors: effect in parental HEK293 cells. shares compounds with CHT inh. membrane potential dye, choline response; active = decrease or increase beyond buffer ±3SD. membrane potential ratio readout (active if shifted either direction beyond buffer ±3SD; no single direction) at 10 µM. actives 4% (n = 2,400). AID 493222;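 further: parental cells lack the transporter so any hit is non-specific; ratio is peak minus trough fluorescence over baseline after EC90 choline challenge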
Starred values were filed as active, the others as inactive; i = inactive; nt = not tested or not shown.

SMILES | procasp7 counter | procasp3 activ | CHT inh | CHT allo act | CHT block conf | HEK293 MPD ctr
Cc1nc(C)c(-c2csc(Nc3ccc(N)cc3)n2)s1 | -22 | -8 | i | i | nt | nt
O=S(=O)(c1ccccc1F)N1CCN(CCc2ccccc2)CC1 | 0 | 0 | -6.8* | i | 48%* | i
O=C(C[n+]1cccc(Br)c1)c1ccccc1 | -5 | 3 | -6* | i | 18%* | i
N#C/C(=N\Nc1ccc(F)cc1)C(=O)C1CC1 | 3 | -7 | -6.2* | i | 50%* | i
Cc1ccc(C(=O)c2c3ccc(C(F)(F)F)cc3[n+]([O-])n2CCCN)cc1 | -3 | 3 | -5.9* | i | 40%* | 2.6*
Cc1ccc(C(=O)c2c3ccc(C(F)(F)F)cc3[n+]([O-])n2CCCC(N)=O)cc1 | -4 | 7 | i | i | nt | nt
CCCCCC(=O)Nc1c2c(nc3ccccc13)CCC2 | 9 | 8 | i | i | nt | nt
CN(C)c1ccc(/C=C/c2cccc[n+]2[O-])cc1 | 0 | 0 | i | i | nt | nt
COc1ccccc1C(=O)NC(C)c1cccc2ccccc12 (stereo unspecified) | 2 | -4 | -5.7* | i | 54%* | i
CN1C(=O)C(CC(=O)NCCc2ccccc2)N(NC(=O)c2ccc(Cl)cc2)C1=S (stereo unspecified) | 0 | -8 | -12* | i | i | i
O=C(CSc1nnc(-c2ccc(O)cc2)n1Cc1ccco1)N1CCc2ccccc2C1 | -12 | -2 | -5.8* | i | i | i
Cc1cc(C)nc(N2N=C(CSc3ccc(Cl)cc3)CC2=O)n1 | 0 | 7 | -5* | i | 42%* | i
CC(C)Oc1cccc(C(=O)C2CCCN(Cc3cnc(N4CCOCC4)s3)C2)c1 (stereo unspecified) | 2 | 5 | i | i | nt | nt
O=C(CCl)N(c1ccccc1)c1c[nH]c2ccccc12 | 9 | 4 | i | i | nt | nt
Cc1ccc(-n2c(-c3ccc(Cl)cc3)c[n+]3c2CCC3)cc1 | 11 | -3 | i | i | nt | nt
CCn1c2ccccc2c(=O)c2ccccc21 | -5 | -10 | -8.2* | i | 15%* | i
C=CCOc1ccc2ccccc2c1CNCCCN1CCOCC1 | 3 | 4 | i | i | nt | nt
COC(=O)NNC(=S)NCc1ccc(C)cc1 | 10 | 1 | -6.7* | i | i | i
Fc1ccc(-n2cc(-c3ccccc3)[n+]3c2SCC3)cc1 | 7 | 10 | i | i | nt | nt
Cc1ccc(-c2nc3ncccc3o2)cc1NC(=O)c1ccccc1 | 5 | 2 | -6.7* | i | i | i
O=[N+]([O-])c1cc(Cc2ccccc2)cc(C=Nc2ccc(N3CCOCC3)cc2)c1O | -18 | -3 | -5.9* | i | 66%* | i
COc1ccc(/C=C2\N=C(c3ccc(C)cc3)OC2=O)cc1 | 2 | -1 | i | i | nt | nt
OCCn1nc(-c2ccccc2)cc1-c1ccccc1 | 10 | 7 | -9.3* | i | 26%* | i
O=C(NC1CCCC1)C(c1cccnc1)N(CCc1ccccc1)C(=O)c1ccco1 (stereo unspecified) | -4 | -2 | -6* | i | 55%* | i
Cc1c(NC(=S)NC(=O)c2ccc(COc3ccccc3)cc2)cccc1C(=O)O | -3 | 5 | -6.3* | i | i | i
COc1cc(C(=O)OCC2CC(c3ccccc3)=NO2)cc(OC)c1OC (stereo unspecified) | -4 | -1 | i | i | i | i
CCOC(=O)c1c(CN2CCCCC2)n(C)c2cc(Br)c(O)cc12 | 6 | 1 | i | i | nt | nt
CC(C)Cc1csc(NC(=O)c2ccc(Br)cc2)c1C(=O)O | 4 | -3 | -10* | i | 61%* | i

Screening data: PubChem, several laboratories
